Structures can show the parent of a compound that is named as a salt.
Assays:
4T1 = assay: Antiproliferative activity against mouse 4T1 cells measured after 72 hrs by MTT assay; assay type: functional, cell-based; settings: 4T1, 72 h
Method in brief: (§1)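 MTT antiproliferation assay on human breast cancer lines MDA-MB-231, SUM-159, MCF-7 and Bcap-37 and on mouse 4T1 breast cancer cells. IC50 values were taken from the MTT read-out. Adriamycin served as the positive control.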

SUM-159-PT = assay: Antiproliferative activity against human SUM159 cells measured after 72 hrs by MTT assay; assay type: functional, cell-based; method in brief: as §1
MDA-MB-231 [1] = assay: Antiproliferative activity against human MDA-MB-231 cells measured after 72 hrs by MTT assay; assay type: functional, cell-based; settings: MDA-MB-231, 72 h; method in brief: as §1
MCF7 = assay: Antiproliferative activity against human MCF7 cells measured after 72 hrs by MTT assay; assay type: functional, cell-based; settings: MCF7, 72 h; method in brief: as §1
Bcap37 = assay: Antiproliferative activity against human Bcap37 cells measured after 72 hrs by MTT assay; assay type: functional, cell-based; settings: Bcap37, 72 h; method in brief: as §1
MDA-MB-231 [2] = assay: Potency index, ratio of parthenolide IC50 to test compound IC50 for human MDA-MB-231 cells; assay type: functional
NIH3T3 = assay: Cytotoxicity against mouse 3T3 cells measured after 72 hrs by MTT assay; assay type: cell-based; settings: NIH3T3, 72 h
Method in brief: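 Cytotoxicity was measured by MTT on normal 3T3 mouse embryonic fibroblasts, with IC50 from the MTT read-out.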

[3] = Therapeutic index, ratio of IC50 for mouse 3T3 cells to IC50 for mouse 4T1 cells; assay type: toxicity; settings: 3T3 cells and 4T1 cells, read-out: Ratio IC50

SMILES	IC50 (MDA-MB-231 [1]) [nM]	also measured
C=C1C(=O)O[C@H]2[C@H]1CC/C(COC(=O)/C(=C/c1cc(OC)ccc1OC)c1ccccc1)=C\CC[C@@]1(C)O[C@@H]21	2010	–
C=C1C(=O)O[C@H]2[C@H]1CC/C(COC(=O)/C(=C/c1cc(OC)ccc1OC)c1ccc(C)cc1)=C\CC[C@@]1(C)O[C@@H]21	2950	–
C=C1C(=O)O[C@H]2[C@H]1CC/C(COC(=O)CCc1cc(OC)ccc1OC)=C\CC[C@@]1(C)O[C@@H]21	1880	–
C=C1C(=O)O[C@H]2[C@H]1CC/C(COC(=O)/C=C/c1ccc(O)cc1)=C\CC[C@@]1(C)O[C@@H]21	1890	–
C=C1C(=O)O[C@H]2[C@H]1CC/C(COC(=O)/C(=C/c1cc(OC)ccc1OC)c1ccc(C(F)(F)F)cc1)=C\CC[C@@]1(C)O[C@@H]21	1980	–
C=C1C(=O)O[C@H]2[C@H]1CC/C(COC(=O)/C(=C/c1cc(OC)ccc1OC)c1ccc(Cl)cc1)=C\CC[C@@]1(C)O[C@@H]21	2020	–
C=C1C(=O)O[C@H]2[C@H]1CC/C(COC(=O)/C=C/c1cccnc1)=C\CC[C@@]1(C)O[C@@H]21	3270	–

Stronger by IC50 (MDA-MB-231 [1]), values ahead:

IC50 (MDA-MB-231 [1]) [nM]	SMILES	also measured
830	C=C1C(=O)O[C@H]2[C@H]1CC/C(COC(=O)/C=C/c1cccc(C(F)(F)F)c1)=C\CC[C@@]1(C)O[C@@H]21	IC50 (4T1): 1480 nM; IC50 (SUM-159-PT): 640 nM; IC50 (MCF7): 2150 nM; IC50 (Bcap37): 1860 nM
1020	C=C1C(=O)O[C@H]2[C@H]1CC/C(COC(=O)/C=C/c1ccc(Br)cc1)=C\CC[C@@]1(C)O[C@@H]21	–
1800	C=C1C(=O)O[C@H]2[C@H]1CC/C(COC(=O)/C=C/c1ccc3c(c1)OCO3)=C\CC[C@@]1(C)O[C@@H]21	–
340	C=C1C(=O)O[C@H]2[C@H]1CC/C(COC(=O)/C=C/c1ccccc1OCC)=C\CC[C@@]1(C)O[C@@H]21	IC50 (4T1): 180 nM; IC50 (SUM-159-PT): 210 nM; IC50 (MCF7): 290 nM; Ratio IC50 (MDA-MB-231 [2]): 10; IC50 (Bcap37): 420 nM
800	COc1cccc2c1C(=O)c1c(O)c3c(c(O)c1C2=O)C[C@@](O)(C(=O)CO)C[C@@H]3O[C@H]1C[C@H](N)[C@H](O)[C@H](C)O1 [DOXORUBICIN HYDROCHLORIDE]	IC50 (NIH3T3): 360 nM; IC50 (4T1): 800 nM; selectivity ratio [3]: 0.45
